These compounds were tested on Bacteria (assay: Inhibition of bacteria KPC-2 assessed as half life using nitrocefin as substrate). Settings: not given.

**Q.** How did the T1/2 turn out when `O=C(NNC(=O)[C@@H]1CC[C@@H]2CN1C(=O)N2OS(=O)(=O)O)[C@@H]1CCCNC1` [ZIDEBACTAM] was run?
**A.** 29 min

The compounds below were run on Escherichia coli (assay: Synergistic antibacterial activity against Escherichia coli DH10B assessed as cefepime MIC at 4 ug/ml by broth microdilution method). Settings: dose 4 µg/ml.
Assay type: functional

**Q.** For `O=C(NNC(=O)[C@@H]1CC[C@@H]2CN1C(=O)N2OS(=O)(=O)O)[C@@H]1CCCNC1` [ZIDEBACTAM], which MIC is on record?
**A.** ≤ 0.12 µg/mL

These compounds were tested on Klebsiella pneumoniae (assay: Synergistic antibacterial activity against Klebsiella pneumoniae 972/1910 producing KPC-3 assessed as cefepime MIC at 4 ug/ml by broth microdilution method). Settings: dose 4 µg/ml.
Assay type: functional

**Q.** For `O=C(NNC(=O)[C@@H]1CC[C@@H]2CN1C(=O)N2OS(=O)(=O)O)[C@@H]1CCCNC1` [ZIDEBACTAM], which MIC is on record?
**A.** ≤ 0.12 µg/mL

The compounds below were run on Pseudomonas aeruginosa (assay: Synergistic antibacterial activity against Pseudomonas aeruginosa 776 assessed as cefepime MIC at 4 ug/ml by broth microdilution method). Settings: dose 4 µg/ml.
Assay type: functional

**Q.** `O=C(NNC(=O)[C@@H]1CC[C@@H]2CN1C(=O)N2OS(=O)(=O)O)[C@@H]1CCCNC1` [ZIDEBACTAM] was tested. Which MIC did it give?
**A.** 16 µg/mL

The compounds below were run on Pseudomonas aeruginosa (assay: Synergistic antibacterial activity against Pseudomonas aeruginosa 839 assessed as cefepime MIC at 4 ug/ml by broth microdilution method). Settings: dose 4 µg/ml.
Assay type: functional

**Q.** For `O=C(NNC(=O)[C@@H]1CC[C@@H]2CN1C(=O)N2OS(=O)(=O)O)[C@@H]1CCCNC1` [ZIDEBACTAM], which MIC is on record?
**A.** 2 µg/mL

The compounds below were run on Acinetobacter baumannii (assay: Synergistic antibacterial activity against Acinetobacter baumannii PR323 producing OXA-24/40 assessed as cefepime MIC at 4 ug/ml by broth microdilution method). Settings: dose 4 µg/ml.
Assay type: functional

**Q.** How did the MIC turn out when `O=C(NNC(=O)[C@@H]1CC[C@@H]2CN1C(=O)N2OS(=O)(=O)O)[C@@H]1CCCNC1` [ZIDEBACTAM] was run?
**A.** 4 µg/mL

These compounds were tested on Acinetobacter baumannii (assay: Synergistic antibacterial activity against Acinetobacter baumannii PR408 producing OXA-24/40 assessed as cefepime MIC at 4 ug/ml by broth microdilution method). Settings: dose 4 µg/ml.
Assay type: functional

**Q.** How did the MIC turn out when `O=C(NNC(=O)[C@@H]1CC[C@@H]2CN1C(=O)N2OS(=O)(=O)O)[C@@H]1CCCNC1` [ZIDEBACTAM] was run?
**A.** 8 µg/mL

The compounds below were run on Acinetobacter baumannii (assay: Synergistic antibacterial activity against Acinetobacter baumannii PR448 producing OXA-23 assessed as cefepime MIC at 4 ug/ml by broth microdilution method). Settings: dose 4 µg/ml.
Assay type: functional

**Q.** How did the MIC turn out when `O=C(NNC(=O)[C@@H]1CC[C@@H]2CN1C(=O)N2OS(=O)(=O)O)[C@@H]1CCCNC1` [ZIDEBACTAM] was run?
**A.** 4 µg/mL

The compounds below were run on Escherichia coli (assay: Synergistic antibacterial activity against Escherichia coli DH10B transfected with pBR322-catI-KPC-2 assessed as cefepime MIC at 8 ug/ml by broth microdilution method). Settings: dose 8 µg/ml.
Assay type: functional
In short: (§1)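 Broth microdilution per CLSI guidelines, using custom frozen panels. […] Each partner drug was also tested alone. MICs were run in triplicate and the modal value is reported.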

**Q.** With `O=C(NNC(=O)[C@@H]1CC[C@@H]2CN1C(=O)N2OS(=O)(=O)O)[C@@H]1CCCNC1` [ZIDEBACTAM] as the compound, how does the MIC read?
**A.** ≤ 0.12 µg/mL

Each compound was assayed on Klebsiella pneumoniae (assay: Synergistic antibacterial activity against Klebsiella pneumoniae 660/1568 producing KPC-3 assessed as cefepime MIC at 8 ug/ml by broth microdilution method). Settings: dose 8 µg/ml.
Assay type: functional
In short: as §1

**Q.** For `O=C(NNC(=O)[C@@H]1CC[C@@H]2CN1C(=O)N2OS(=O)(=O)O)[C@@H]1CCCNC1` [ZIDEBACTAM], which MIC is on record?
**A.** ≤ 0.12 µg/mL

The compounds below were run on Klebsiella pneumoniae (assay: Synergistic antibacterial activity against Klebsiella pneumoniae 729/1679 producing KPC-3 assessed as cefepime MIC at 8 ug/ml by broth microdilution method). Settings: dose 8 µg/ml.
Assay type: functional
In short: as §1

**Q.** `O=C(NNC(=O)[C@@H]1CC[C@@H]2CN1C(=O)N2OS(=O)(=O)O)[C@@H]1CCCNC1` [ZIDEBACTAM] was tested. Which MIC did it give?
**A.** ≤ 0.12 µg/mL

Each compound was assayed on Klebsiella pneumoniae (assay: Synergistic antibacterial activity against Klebsiella pneumoniae 1108/1989 producing KPC-3 assessed as cefepime MIC at 8 ug/ml by broth microdilution method). Settings: dose 8 µg/ml.
Assay type: functional
In short: as §1

**Q.** `O=C(NNC(=O)[C@@H]1CC[C@@H]2CN1C(=O)N2OS(=O)(=O)O)[C@@H]1CCCNC1` [ZIDEBACTAM] was tested. Which MIC did it give?
**A.** ≤ 0.12 µg/mL

These compounds were tested on Klebsiella pneumoniae (assay: Synergistic antibacterial activity against Klebsiella pneumoniae CAV 1636 producing OXA-181 assessed as cefepime MIC at 8 ug/ml by broth microdilution method). Settings: dose 8 µg/ml.
Assay type: functional

**Q.** Which MIC does the source give for `O=C(NNC(=O)[C@@H]1CC[C@@H]2CN1C(=O)N2OS(=O)(=O)O)[C@@H]1CCCNC1` [ZIDEBACTAM] here?
**A.** ≤ 0.12 µg/mL

Each compound was assayed on Pseudomonas aeruginosa (assay: Synergistic antibacterial activity against Pseudomonas aeruginosa CL232 assessed as cefepime MIC at 8 ug/ml by broth microdilution method). Settings: dose 8 µg/ml.
Assay type: functional

**Q.** For `O=C(NNC(=O)[C@@H]1CC[C@@H]2CN1C(=O)N2OS(=O)(=O)O)[C@@H]1CCCNC1` [ZIDEBACTAM], which MIC is on record?
**A.** 16 µg/mL

What follows are compounds tested on Acinetobacter baumannii (assay: Synergistic antibacterial activity against Acinetobacter baumannii PR381 producing OXA-24/40 assessed as cefepime MIC at 8 ug/ml by broth microdilution method). Settings: dose 8 µg/ml.
Assay type: functional

**Q.** Which MIC does the source give for `O=C(NNC(=O)[C@@H]1CC[C@@H]2CN1C(=O)N2OS(=O)(=O)O)[C@@H]1CCCNC1` [ZIDEBACTAM] here?
**A.** 16 µg/mL

What follows are compounds tested on Acinetobacter baumannii (assay: Synergistic antibacterial activity against Acinetobacter baumannii PR476 producing OXA-24/40 assessed as cefepime MIC at 8 ug/ml by broth microdilution method). Settings: dose 8 µg/ml.
Assay type: functional

**Q.** How did the MIC turn out when `O=C(NNC(=O)[C@@H]1CC[C@@H]2CN1C(=O)N2OS(=O)(=O)O)[C@@H]1CCCNC1` [ZIDEBACTAM] was run?
**A.** 2 µg/mL

The compounds below were run on Klebsiella pneumoniae (assay: Synergistic antibacterial activity against Klebsiella pneumoniae 1084/1957 producing KPC-3 assessed as meropenem MIC at 4 ug/ml by broth microdilution method). Settings: dose 4 µg/ml.
Assay type: functional
In short: as §1

**Q.** Which MIC does the source give for `O=C(NNC(=O)[C@@H]1CC[C@@H]2CN1C(=O)N2OS(=O)(=O)O)[C@@H]1CCCNC1` [ZIDEBACTAM] here?
**A.** ≤ 0.12 µg/mL

What follows are compounds tested on Klebsiella pneumoniae (assay: Synergistic antibacterial activity against Klebsiella pneumoniae 1398/2291 producing KPC-3 assessed as meropenem MIC at 4 ug/ml by broth microdilution method). Settings: dose 4 µg/ml.
Assay type: functional
In short: as §1

**Q.** `O=C(NNC(=O)[C@@H]1CC[C@@H]2CN1C(=O)N2OS(=O)(=O)O)[C@@H]1CCCNC1` [ZIDEBACTAM] was tested. Which MIC did it give?
**A.** ≤ 0.12 µg/mL

Source: ChEMBL document CHEMBL5247575 (J Med Chem, 2018)
